# Results taken from ChEMBL document CHEMBL3244381, “Tetramisole analogues as inhibitors of alkaline phosphatase, an enzyme involved in the resistance of neoplastic cells to 6-thiopurines” (J Med Chem, 1977).
# Activity calls are given as the source filed them. The rule behind the calls is not given here.
# Biological target: T1, Alkaline phosphatase, tissue-nonspecific isozyme (Mus musculus) (UniProt P09242)
# T1 sequence (whole entry): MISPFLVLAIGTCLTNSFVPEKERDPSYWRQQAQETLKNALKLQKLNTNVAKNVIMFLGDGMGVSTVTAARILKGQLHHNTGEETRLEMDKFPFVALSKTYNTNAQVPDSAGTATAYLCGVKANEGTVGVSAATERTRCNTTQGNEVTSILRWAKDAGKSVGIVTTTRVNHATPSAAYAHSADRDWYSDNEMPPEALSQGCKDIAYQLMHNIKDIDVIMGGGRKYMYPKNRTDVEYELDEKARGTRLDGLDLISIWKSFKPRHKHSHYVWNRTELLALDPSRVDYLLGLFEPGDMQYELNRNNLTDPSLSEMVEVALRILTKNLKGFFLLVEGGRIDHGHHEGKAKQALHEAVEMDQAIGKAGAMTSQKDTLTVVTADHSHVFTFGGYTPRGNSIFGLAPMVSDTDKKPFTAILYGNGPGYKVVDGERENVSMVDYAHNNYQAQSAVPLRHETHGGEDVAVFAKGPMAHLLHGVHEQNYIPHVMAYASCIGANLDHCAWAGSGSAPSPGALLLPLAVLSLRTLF
# Assay: Inhibition of alkaline phosphatase in mouse Sarcoma 180/TG cells up to 5 x 10^-4 M
# Type: cell-based
# Settings: not given
# In short: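 Particulate-bound alkaline phosphatase, partially purified from Sarcoma 180/TG ascites cells (4360 units/mL), exposed to oxalate salts at concentrations up to at least 5 x 10^-4 M and checked for significant inhibition.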
row,Structure (SMILES),inhibition
1,CSc1nc(-c2ccccc2)cn1CCO,inactive
2,CC(=O)/N=c1\sccn1CC(O)c1ccc(C)c(C)c1 (racemic),inactive
3,CC(=O)/N=c1\sccn1CC(=O)c1ccc2ccccc2c1,inactive
4,CC(=O)/N=c1\sccn1CC(O)c1ccc2ccccc2c1 (racemic),inactive
5,N=c1sccn1CC(=O)c1ccc([N+](=O)[O-])cc1,inactive
6,N=C1SCCN1CC(=O)c1ccc2ccccc2c1,inactive
7,CC(=O)/N=c1\sccn1CC(O)c1ccc([N+](=O)[O-])cc1 (racemic),inactive
8,CC(=O)/N=C1\SCCN1CC(O)c1cccc(C)c1 (racemic),inactive
9,N=c1sccn1CC(=O)c1ccc2ccccc2c1,inactive
10,CSc1nc(-c2ccccc2)c[nH]1,inactive
11,CC(=O)/N=c1\sccn1CC(O)c1ccc(Br)cc1 (racemic),inactive
12,CC(=O)/N=c1\sccn1CC(=O)c1ccc([N+](=O)[O-])cc1,inactive
13,CC(=O)/N=c1\sccn1CC(=O)c1ccc(C)c(C)c1,inactive
14,CC(=O)/N=C1\SCCN1CC(=O)c1ccc2ccccc2c1,inactive
15,CC(=O)/N=C1\SCCN1CC(=O)c1cccc(C)c1,inactive
16,N=c1sccn1CC(=O)c1ccc(Br)cc1,inactive
17,CC(=O)/N=c1\sccn1CC(=O)c1ccc(C)cc1,inactive
18,CC(=O)/N=c1\sccn1CC(=O)c1ccc(Br)cc1,inactive
19,Cc1ccc(C(=O)Cn2ccsc2=N)cc1,inactive
20,Cc1cccc(C(=O)CN2CCSC2=N)c1,inactive
21,CC(=O)/N=c1\sccn1CC(O)c1ccc(C)cc1 (racemic),inactive
22,CC(=O)/N=C1\SCCN1CC(O)c1ccc2ccccc2c1 (racemic),inactive

# System: not listed separately
# Assay: Ratio of growth inhibition of mouse Sarcoma 180/TG cells in presence of […] to growth inhibition of mouse Sarcoma 180/TG cells in absence of […] at 10 uM after 96 hrs
# Type: functional
# Settings: not given
# In short: (§1)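 Log-phase Sarcoma 180/TG cells were seeded at 10^4 cells/mL in Fischer's medium with 10% horse serum at 37 °C. They were given the oxalate salt with or without 6-thioguanine (10^-6 M) for 96 h, and cell number/mL was counted. Ratio = cell count with 6-thioguanine / count without × 100.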
row,Structure (SMILES),Ratio
1,Brc1ccc([C@H]2CN3CCSC3=N2)cc1.O=C(O)C(=O)O,69

# System: not listed separately
# Assay: Ratio of growth inhibition of mouse Sarcoma 180/TG cells in presence of […] to growth inhibition of mouse Sarcoma 180/TG cells in absence of […] at 50 uM after 96 hrs
# Type: functional
# Settings: not given
# In short: as §1
row,Structure (SMILES),Ratio
1,Brc1ccc([C@H]2CN3CCSC3=N2)cc1.O=C(O)C(=O)O,66

# System: not listed separately
# Assay: Ratio of growth inhibition of mouse Sarcoma 180/TG cells in presence of […] to growth inhibition of mouse Sarcoma 180/TG cells in absence of […] at 100 uM after 96 hrs
# Type: functional
# Settings: not given
# In short: as §1
row,Structure (SMILES),Ratio
1,Brc1ccc([C@H]2CN3CCSC3=N2)cc1.O=C(O)C(=O)O,49

# Biological target: T2, Alkaline phosphatase, tissue-nonspecific isozyme (Mus musculus, UniProt P09242)
# T2 sequence (P09242 whole entry): T1 sequence (whole entry)
# Assay: Inhibition of alkaline phosphatase in mouse Sarcoma 180/TG cells
# Type: cell-based
# Settings: read-out: I50
# In short: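 Partially purified particulate-bound alkaline phosphatase from Sarcoma 180/TG ascites cells (4360 units/mL); compounds tested as oxalate salts; IC50 taken as the concentration cutting observed enzyme activity by 50%.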
row,Structure (SMILES),IC50
1,Brc1cccc(C2CN3C=CSC3=N2)c1 (racemic),2 µM
2,O=[N+]([O-])c1ccc(C2CN3C=CSC3=N2)cc1 (racemic),8.3 µM
3,Brc1ccc([C@H]2CN3CCSC3=N2)cc1.O=C(O)C(=O)O,1.8 µM
4,c1ccc2cc(C3CN4CCSC4=N3)ccc2c1 (racemic),9 µM
5,Cc1ccc(C2CN3C=CSC3=N2)cc1C (racemic),11 µM
6,Brc1ccc(C2CN3C=CSC3=N2)cc1 (racemic),1.3 µM
7,C1=CN2CC(c3ccc4ccccc4c3)N=C2S1 (racemic),1 µM
8,Cc1ccc(C2CN3CCSC3=N2)cc1 (racemic),8.1 µM
9,c1ccc(C2CN3CCSC3=N2)cc1 (racemic),38 µM
10,Clc1ccc(C2CN3CCSC3=N2)cc1 (racemic),4.5 µM
11,C1=CN2CC(c3ccccc3)N=C2S1 (racemic),45 µM
12,Fc1ccc(C2CN3CCSC3=N2)cc1 (racemic),16 µM
13,Cc1ccc(C2CN3C=CSC3=N2)cc1 (racemic),6.6 µM
14,O=[N+]([O-])c1cccc(C2CN3CCSC3=N2)c1 (racemic),38 µM
15,Brc1ccc(C2CN3CCSC3=N2)cc1 (racemic),2.6 µM
16,Cc1cccc(C2CN3CCSC3=N2)c1 (racemic),40 µM
17,C1=CN2CC(c3cccs3)N=C2S1 (racemic),50 µM
